Article PMC9890135 (Molecular Cancer Therapeutics, 2022)

Columns and labels:
VEGFR2 [1] = molecular target: VEGFR2 (Mus musculus, UniProt P35918); format: in vivo, mice; details: lung
Outline: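 Hs 746T tumour-bearing mice received single oral doses (30 or 100 mg/kg; n = 5 pooled) or vehicle (n = 6 pooled). Then hVEGF (10 μg i.v.) 3.5 h later, 30 min before sacrifice. Lung homogenate immunoprecipitated overnight with anti-VEGFR2 on Protein A magnetic beads; Western for phospho- and total VEGFR2, infrared imaging. 100 mg/kg group also sampled every 12 h to 48 h.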

CT26 tumors = experiment: CT26 syngeneic colorectal cancer survival model; format: in vivo, mice; details: XL092 30 mg/kg orally once a day, anti-PD-1 10 mg/kg every 3–4 days i.p.
Outline: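 CT26 syngeneic mice randomised at ~90 mm3. Treatment: oral test compound 30 mg/kg once daily for 34 days, with or without anti-PD-1 antibody (10 mg/kg i.p. every 3–4 days for 5 weeks, diluted in sterile PBS), or vehicle. Animals sacrificed at tumour volume 2,500 mm3; survival analysed by Kaplan–Meier.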

SNU-5 cells = experiment: Cellular proliferation, BrdU incorporation ELISA; format: cell-based; details: Homo sapiens, SNU-5, 48 h, read-out: Proliferation IC50
Outline: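 SNU-5 seeded at 7,500 cells/well in triplicate in IMDM + 10% FBS + 1% penicillin-streptomycin, overnight at 37°C, 5% CO2. Serial dilutions added for 48 h. BrdU labelling 2 h at 37°C. Plates spun 300 × g, 10 min before medium removal. FixDenat 30 min at RT, anti-BrdU-POD 90 min at RT, washes, chemiluminescent read.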

[2] = Plasma protein binding, rapid equilibrium dialysis; format: in vitro ADME; details: mouse
Outline: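 Rapid equilibrium dialysis against PBS at 10 μmol/L test compound, 16 h incubation, in triplicate.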

[3] = humans; preliminary phase I data (NCT03845166); cited from earlier work
VEGFR2 [4] = molecular target: VEGFR2 (Homo sapiens, UniProt P35968); experiment: Inhibition of receptor phosphorylation, ELISA, HUVEC/VEGF165; format: cell-based; details: Cellular IC50 ± SD, VEGFR2 autophosphorylation, serum-free
Hs 746T tumors = experiment: Hs 746T xenograft tumor growth; format: in vivo, mice; details: 12 days, oral
Outline: (§1)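 Human tumour cells inoculated into the rear flank. Mice randomised at mean volumes of ~200 mm3 (Hs 746T), ~120 mm3 (MDA-MB-231), ~100 mm3 (NCI-H441) or ~90 mm3 (SNU-5). Oral gavage once daily with test compound or vehicle. Tumour volume and body weight measured at least twice weekly. […], using mean volumes at extraction and dosing start.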

[5] = system: panel of 405 protein kinases; experiment: KinaseProfiler 33P radiometric kinase assay, panel; format: biochemical
Outline: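 Radiometric 33P-phosphoryl transfer assay measuring catalytic activity of recombinant active kinase domains across the profiling panel.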

[6] = system: primary human CD14+ monocyte-derived M2 macrophages; experiment: Macrophage M2 to M1 repolarization; format: cell-based; details: 2, 4, and 6 μmol/L XL092 for 7 days; 5 donors
Outline: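 CD14+ monocytes (1.0 × 10^6 cells/mL) differentiated 6 days into M2 macrophages, then cryopreserved. Thawed cells seeded at 2.0 × 10^5/well in M2 differentiation medium and exposed to 2, 4 or 6 μmol/L for 7 days at 37°C, 5% CO2, with medium and compound renewed on day 4; triplicate per donor, 5 donors. After Fc block, stained with anti-CD163 and 7-AAD. Viable CD163−/CD163+ ratio expressed as fold change versus DMSO.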

AXL = molecular target: T1, AXL (Homo sapiens, UniProt P30530); experiment: AXL phosphorylation in Hs 746T tumors in vivo; design: species or system mice
T1 sequence (P30530 26-894): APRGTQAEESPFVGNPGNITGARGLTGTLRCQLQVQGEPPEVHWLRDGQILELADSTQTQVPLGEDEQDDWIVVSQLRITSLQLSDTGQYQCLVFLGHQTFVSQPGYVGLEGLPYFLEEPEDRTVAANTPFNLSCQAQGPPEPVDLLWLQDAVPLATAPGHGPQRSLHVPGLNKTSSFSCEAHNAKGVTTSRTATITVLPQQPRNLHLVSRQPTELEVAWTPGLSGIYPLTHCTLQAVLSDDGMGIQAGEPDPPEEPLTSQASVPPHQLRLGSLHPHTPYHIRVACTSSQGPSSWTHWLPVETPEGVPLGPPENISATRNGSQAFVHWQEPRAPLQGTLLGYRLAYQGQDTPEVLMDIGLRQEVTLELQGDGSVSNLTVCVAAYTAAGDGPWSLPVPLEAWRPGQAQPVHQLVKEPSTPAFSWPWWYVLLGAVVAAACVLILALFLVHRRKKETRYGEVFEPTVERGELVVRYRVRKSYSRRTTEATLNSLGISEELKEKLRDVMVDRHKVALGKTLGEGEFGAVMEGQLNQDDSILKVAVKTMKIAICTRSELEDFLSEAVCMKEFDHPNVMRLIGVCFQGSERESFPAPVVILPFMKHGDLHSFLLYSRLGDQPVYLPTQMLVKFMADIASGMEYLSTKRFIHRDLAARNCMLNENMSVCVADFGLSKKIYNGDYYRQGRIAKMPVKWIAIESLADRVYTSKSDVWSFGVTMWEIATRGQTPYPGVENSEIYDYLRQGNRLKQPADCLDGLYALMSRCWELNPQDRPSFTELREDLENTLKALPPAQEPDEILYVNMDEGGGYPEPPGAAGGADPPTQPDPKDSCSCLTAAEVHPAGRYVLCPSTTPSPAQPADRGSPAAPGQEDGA
Outline: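 Hs 746T xenograft mice received single oral doses (30 or 100 mg/kg) or vehicle, n = 6/group. […] Tumour pAXL/AXL ratio reported as mean ± SEM, Mann–Whitney U test. Duration study: 100 mg/kg group sampled every 12 h up to 48 h.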

MET = MET (Homo sapiens, UniProt P08581, DEL964-1010); experiment: MET phosphorylation in Hs 746T tumors in vivo; design: species or system mice; details: Hs 746T model; single dose of 100 mg/kg
[7] = system: human xenograft murine models; experiment: Murine xenograft models overall; format: in vivo, mice; details: after 14 days of daily 10 mg/kg treatments
Outline: as §1

[8] = Hs 746T model, single dose of 100 mg/kg

Sequence of VEGFR2 (Mus musculus, UniProt P35918) (P35918 20-1345): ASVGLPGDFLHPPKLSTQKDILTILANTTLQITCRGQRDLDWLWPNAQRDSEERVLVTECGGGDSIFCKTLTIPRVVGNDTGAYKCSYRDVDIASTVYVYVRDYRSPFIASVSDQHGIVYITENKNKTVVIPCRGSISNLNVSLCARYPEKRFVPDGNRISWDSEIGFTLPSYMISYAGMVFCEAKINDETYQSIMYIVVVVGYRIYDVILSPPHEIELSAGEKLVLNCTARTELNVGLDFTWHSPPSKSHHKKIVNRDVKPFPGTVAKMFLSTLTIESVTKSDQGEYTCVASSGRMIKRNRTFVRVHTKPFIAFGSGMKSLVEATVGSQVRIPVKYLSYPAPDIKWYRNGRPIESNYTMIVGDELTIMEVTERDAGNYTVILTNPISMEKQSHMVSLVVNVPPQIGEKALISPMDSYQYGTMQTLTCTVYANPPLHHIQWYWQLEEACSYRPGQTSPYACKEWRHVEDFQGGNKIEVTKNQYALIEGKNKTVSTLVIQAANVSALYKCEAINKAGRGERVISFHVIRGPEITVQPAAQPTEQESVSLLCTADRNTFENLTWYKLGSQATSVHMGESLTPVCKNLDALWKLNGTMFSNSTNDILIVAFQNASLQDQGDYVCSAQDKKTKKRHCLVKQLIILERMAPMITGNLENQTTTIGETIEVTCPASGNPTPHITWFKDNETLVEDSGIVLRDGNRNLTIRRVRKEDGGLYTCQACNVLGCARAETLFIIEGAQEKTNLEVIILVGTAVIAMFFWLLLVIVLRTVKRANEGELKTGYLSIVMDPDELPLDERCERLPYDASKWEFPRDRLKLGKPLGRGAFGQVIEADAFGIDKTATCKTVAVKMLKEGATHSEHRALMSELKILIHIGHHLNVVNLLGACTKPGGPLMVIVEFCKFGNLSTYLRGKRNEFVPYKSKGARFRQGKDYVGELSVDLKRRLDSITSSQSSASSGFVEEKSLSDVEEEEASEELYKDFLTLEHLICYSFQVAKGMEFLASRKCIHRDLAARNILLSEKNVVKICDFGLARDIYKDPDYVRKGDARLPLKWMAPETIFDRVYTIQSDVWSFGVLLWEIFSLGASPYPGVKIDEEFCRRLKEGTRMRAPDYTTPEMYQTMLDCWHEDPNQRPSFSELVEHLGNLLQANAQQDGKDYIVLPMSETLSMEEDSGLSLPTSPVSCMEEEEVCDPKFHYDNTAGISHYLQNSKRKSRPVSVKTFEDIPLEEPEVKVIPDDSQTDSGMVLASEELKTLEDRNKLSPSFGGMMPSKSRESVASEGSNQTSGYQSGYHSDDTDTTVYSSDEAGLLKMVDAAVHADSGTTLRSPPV
Sequence of VEGFR2 (Homo sapiens, UniProt P35968) (P35968 20-1356): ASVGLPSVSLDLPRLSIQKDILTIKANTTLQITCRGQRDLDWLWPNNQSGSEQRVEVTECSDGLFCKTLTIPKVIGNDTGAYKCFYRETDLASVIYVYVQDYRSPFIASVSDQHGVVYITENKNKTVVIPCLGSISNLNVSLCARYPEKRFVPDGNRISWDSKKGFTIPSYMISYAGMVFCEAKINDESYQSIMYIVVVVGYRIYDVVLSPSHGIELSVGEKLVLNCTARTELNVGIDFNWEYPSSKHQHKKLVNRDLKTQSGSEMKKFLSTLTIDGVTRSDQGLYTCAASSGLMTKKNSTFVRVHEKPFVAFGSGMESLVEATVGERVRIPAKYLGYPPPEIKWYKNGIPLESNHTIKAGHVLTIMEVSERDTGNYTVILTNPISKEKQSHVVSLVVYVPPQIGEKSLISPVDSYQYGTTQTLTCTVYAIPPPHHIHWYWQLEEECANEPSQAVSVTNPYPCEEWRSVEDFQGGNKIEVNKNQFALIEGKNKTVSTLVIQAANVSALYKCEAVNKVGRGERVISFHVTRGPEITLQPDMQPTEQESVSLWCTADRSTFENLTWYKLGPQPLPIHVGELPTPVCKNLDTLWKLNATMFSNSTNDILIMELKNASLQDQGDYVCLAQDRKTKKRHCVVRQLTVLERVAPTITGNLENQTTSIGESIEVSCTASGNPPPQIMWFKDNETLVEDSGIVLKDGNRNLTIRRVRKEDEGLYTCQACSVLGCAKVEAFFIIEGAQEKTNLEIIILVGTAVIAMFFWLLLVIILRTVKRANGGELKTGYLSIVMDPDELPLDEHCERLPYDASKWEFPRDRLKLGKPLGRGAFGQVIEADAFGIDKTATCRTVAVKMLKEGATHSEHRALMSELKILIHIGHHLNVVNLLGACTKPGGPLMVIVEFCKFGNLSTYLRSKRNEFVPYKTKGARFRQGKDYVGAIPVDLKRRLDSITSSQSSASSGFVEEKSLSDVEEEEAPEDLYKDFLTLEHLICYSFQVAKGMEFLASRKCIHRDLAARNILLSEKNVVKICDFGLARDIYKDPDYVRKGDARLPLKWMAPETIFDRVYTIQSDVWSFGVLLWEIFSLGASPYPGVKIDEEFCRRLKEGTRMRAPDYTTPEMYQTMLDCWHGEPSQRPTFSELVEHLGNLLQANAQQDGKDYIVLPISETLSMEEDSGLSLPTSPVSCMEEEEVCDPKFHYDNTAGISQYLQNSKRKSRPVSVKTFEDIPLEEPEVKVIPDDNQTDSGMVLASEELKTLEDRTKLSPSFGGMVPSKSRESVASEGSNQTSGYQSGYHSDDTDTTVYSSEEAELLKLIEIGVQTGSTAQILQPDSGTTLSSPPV

CNC(=O)c1cc2c(Oc3ccc(NC(=O)C4(C(=O)Nc5ccc(F)cc5)CC4)cc3)ccnc2cc1OC [XL092]
duration of inhibition of VEGFR2 phosphorylation (VEGFR2 [1]; [8]): approximately 24 hours | pVEGFR2 Inhibition, % (VEGFR2 [1]; Hs 746T tumor-bearing mice, 30 mg/kg single bolus, 4 hours after treatment): complete abolishment | survival to the end of the 34-day dosing regimen (CT26 tumors): 20% | IC50 (SNU-5 cells): 98.9 nM | fraction unbound at 16 h, 10 μmol/L [2]: 0.003 | half-life [3]: approximately 24 hours | IC50 (VEGFR2 [4]): 1.57 ± 1.52 nM | Tumor growth inhibition (Hs 746T tumors; 1 mg/kg/day): 10.1% | Tumor growth inhibition (Hs 746T tumors; 3 mg/kg/day): 35.6% | Tumor growth inhibition (Hs 746T tumors; 10 mg/kg/day): 70.2% | Tumor growth inhibition (Hs 746T tumors; 30 mg/kg/day): 94.9% | activity against serine or threonine kinases ([5]; kinase profiling): No activity | inhibition of additional RTKs and TKs ([5]; single concentration of 1 μmol/L, panel of 405 protein kinases): ≥ 70% | M1 (CD163-negative) to M2 (CD163-positive) ratio [6]: dose-dependent increases | duration of inhibition of AXL phosphorylation (AXL; [8]): approximately 24 hours | tumor AXL phosphorylation relative to vehicle (AXL; Hs 746T xenograft, single oral doses 30 or 100 mg/kg, P < 0.01): significant decrease | duration of inhibition of MET phosphorylation (MET): approximately 24 hours | TGI (summary over several models) [7]: ≥ 70%
